Laboratory results as given in ChEMBL document CHEMBL1132282, “Discovery of novel non-peptide CCR1 receptor antagonists” (J Med Chem, 1999).

What was measured:
[1] = molecular target: T1, C-C chemokine receptor type 1 (Homo sapiens, UniProt P32246); test: Inhibition of [125I]-MIP-1 alpha binding to recombinant human C-C chemokine receptor type 1 expressed in HEK293 cells; assay type: cell-based
T1 sequence (P32246 whole entry): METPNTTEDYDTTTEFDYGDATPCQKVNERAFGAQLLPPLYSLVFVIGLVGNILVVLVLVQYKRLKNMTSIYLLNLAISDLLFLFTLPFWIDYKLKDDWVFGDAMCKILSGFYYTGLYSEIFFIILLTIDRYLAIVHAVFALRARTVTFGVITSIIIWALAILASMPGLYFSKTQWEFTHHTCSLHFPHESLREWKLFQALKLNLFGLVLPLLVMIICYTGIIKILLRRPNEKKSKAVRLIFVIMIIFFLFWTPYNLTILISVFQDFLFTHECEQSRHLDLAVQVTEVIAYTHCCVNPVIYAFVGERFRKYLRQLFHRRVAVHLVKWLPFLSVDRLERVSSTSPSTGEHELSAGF

[2] = molecular target: T1, C-C chemokine receptor type 1; test: Inhibition of MIP-1-alpha-induced intracellular calcium mobilization in HEK293 cells expressing human CCR1 receptor; assay type: functional, cell-based
In short: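 HEK-293 cells overexpressing human CCR1 plated at 80 000 cells/well on poly-D-lysine, cultured one day, loaded with 4 μM Fluo-3 for 1 h at 37 °C in HBSS/Hepes with probenecid, then washed. Compound pretreatment 10 min at 37 °C, then 30 nM MIP-1α stimulation. FLIPR fluorescence read over 3 min at 37 °C. Six-concentration dose curves give IC50.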

[3] = molecular target: T2, C-C chemokine receptor type 1 (Homo sapiens) (UniProt P32246); test: Inhibition of [125I]-MIP-1 alpha binding to recombinant human C-C chemokine receptor type 1 expressed in HEK293 cells at 10 uM concentration; assay type: cell-based
T2 sequence (whole entry): T1 sequence (P32246 whole entry)

N#CC(CCCN1CCC(O)(c2ccc(Cl)cc2)CC1)c1cccc(O)c1 (configuration not stated)
Ki [1]: 0.156 µM
IC50 [2]: 9 µM

Cn1cccc1C(C#N)CCCN1CCC(O)(c2ccc(Cl)cc2)CC1 (configuration not stated)
Ki [1]: 0.429 µM

N#CC(CCCN1CCC(O)(c2ccc(Cl)cc2)CC1)c1ccccc1O (configuration not stated)
Ki [1]: 0.79 µM

N#CC(CCCN1CCC(O)(c2ccc(Cl)cc2)CC1)c1ccsc1 (configuration not stated)
Ki [1]: 0.236 µM
IC50 [2]: 9.8 µM

COC(=O)C(C#N)(CCCN1CCC(O)(c2ccc(Cl)cc2)CC1)c1ccccc1 (configuration not stated)
Ki [1]: 0.053 µM

CCOc1ccc(C(C#N)CCCN2CCC(O)(c3ccc(Cl)cc3)CC2)cc1 (configuration not stated)
Ki [1]: 1.42 µM

Cc1ccccc1C1(O)CCN(CCCC2(C#N)c3ccccc3CSc3ccccc32)CC1 (configuration not stated)
Ki [1]: 0.164 µM

N#CC1(CCCN2CCC(O)(c3cccc(C(F)(F)F)c3)CC2)c2ccccc2CSc2ccccc21 (configuration not stated)
Ki [1]: 0.623 µM

N#CC(CCCN1CCC(O)(c2ccc(Cl)cc2)CC1)c1ccc(O)cc1 (configuration not stated)
Ki [1]: 0.975 µM

CN(C)c1ccc(C2(O)CCN(CCCC(C#N)(c3ccccc3)c3ccccc3)CC2)cc1
Ki [1]: 1.16 µM

N#CC(CCCN1CCC(O)(c2ccc(Cl)cc2)CC1)c1ccccc1 (configuration not stated)
Ki [1]: 0.054 µM

N#CC(CCCN1CCC(CO)(c2ccccc2)CC1)(c1ccccc1)c1ccccc1
Ki [1]: 7.5 µM

N#CC1(CCCN2CCC(O)(c3ccc(Cl)cc3)CC2)c2ccccc2CCc2ccccc21
Ki [1]: 0.045 µM
IC50 [2]: 7.7 µM

N#CC(CCCN1CCC(O)(c2ccc(Cl)cc2)CC1)(c1ccccc1)c1ccccc1 [BERLEX COMPOUND]
Ki [1]: 0.052 µM
IC50 [2]: 2.5 µM

N#CC(CCCN1CCC(O)(c2ccccn2)CC1)(c1ccccc1)c1ccccc1
Ki [1]: 0.906 µM

N#CC(CCCN1CCC(O)(c2ccc(Cl)cc2)CC1)c1ccccc1Br (configuration not stated)
Ki [1]: 0.366 µM

C[N+]1(CCCC(c2ccccc2)c2ccccc2)CCC(O)(c2ccc(Cl)cc2)CC1 (configuration not stated)
Ki [1]: 0.006 µM
IC50 [2]: 1.8 µM

N#CC(CCCCN1CCC(O)(c2ccc(Cl)cc2)CC1)(c1ccccc1)c1ccccc1
Ki [1]: 0.078 µM
IC50 [2]: 1.6 µM

N#CC(CCCN1CCC(O)(c2ccc(Cl)cc2)CC1)c1ccccc1C(F)(F)F (configuration not stated)
inhibition [3]: 25%

N#CC(CCCN1CCC(O)(c2ccc(-c3ccccc3)cc2)CC1)(c1ccccc1)c1ccccc1
inhibition [3]: 30%

N#CC1(CCCN2CCC(O)(c3ccc(Br)cc3)CC2)c2ccccc2CSc2ccccc21 (configuration not stated)
Ki [1]: 0.022 µM

N#CC(CCCN1CCC(O)(c2ccc(Cl)cc2)CC1)c1ccc(F)cc1 (configuration not stated)
Ki [1]: 0.533 µM

O=C(NCC(CCCN1CCC(O)(c2ccc(Cl)cc2)CC1)(c1ccccc1)c1ccccc1)NC1CCNCC1
Ki [1]: 0.009 µM

N#CC(CCCN1CCC(O)(c2ccc(Cl)cc2)CC1)c1ccc(Cl)cc1 (configuration not stated)
Ki [1]: 0.463 µM

N#CC(CCCN1CCC(O)(c2ccc(Cl)cc2)CC1)c1cccc([N+](=O)[O-])c1 (configuration not stated)
Ki [1]: 0.51 µM

N#CC1(CCCN2CCC(O)(c3ccc(Cl)cc3)CC2)c2ccccc2CSc2ccccc21 (configuration not stated)
Ki [1]: 0.024 µM
IC50 [2]: 7 µM

N#CC(CCCN1CCC(O)(c2ccc(Cl)cc2)CC1)c1cccc2ccccc12 (configuration not stated)
inhibition [3]: 51%

N#CC(CCCN1CCC(O)(c2ccc(F)cc2)C1)(c1ccccc1)c1ccccc1 (configuration not stated)
inhibition [3]: 22%

N#CC(CCCN1CCC(O)(c2ccc(I)cc2)CC1)(c1ccccc1)c1ccccc1
Ki [1]: 0.233 µM

N#CC(CCCN1CCC(O)(c2ccc(Cl)cc2)CC1)c1ccccn1 (configuration not stated)
Ki [1]: 0.584 µM

N#CC(CCCCCN1CCC(O)(c2ccc(Cl)cc2)CC1)(c1ccccc1)c1ccccc1
Ki [1]: 0.099 µM
IC50 [2]: 5.6 µM

N#CC(CCCCl)(CCCN1CCC(O)(c2ccc(Cl)cc2)CC1)c1ccccc1 (configuration not stated)
Ki [1]: 0.051 µM
IC50 [2]: 8.3 µM

N#CC(CCCN1CCC(O)(c2ccc(Cl)cc2)CC1)c1ccccc1Cl (configuration not stated)
Ki [1]: 0.306 µM

N#CC(CCCN1CCC(O)(c2cccc(Cl)c2)CC1)(c1ccccc1)c1ccccc1
Ki [1]: 0.385 µM

N#CC1(CCCN2CCC(O)(c3ccc(Cl)cc3)CC2)c2ccccc2C[S+]([O-])c2ccccc21 (stereo in doubt; 6q)
Ki [1]: 0.071 µM

C[N+]1(CCCC(C#N)c2ccc3ccccc3c2)CCC(O)(c2ccc(Cl)cc2)CC1 (configuration not stated)
Ki [1]: 0.022 µM
IC50 [2]: 0.7 µM

N#CC(CCCN1CCC(O)(c2ccc(F)cc2)CC1)(c1ccccc1)c1ccccc1
Ki [1]: 0.136 µM

COC(=O)C(CCCN1CCC(O)(c2ccc(Cl)cc2)CC1)(c1ccccc1)c1ccccc1
Ki [1]: 0.406 µM

OC1(c2ccc(Cl)cc2)CCN(CCCC(c2ccccc2)c2ccccc2)CC1
Ki [1]: 0.116 µM
IC50 [2]: 8.7 µM

N#CC1(CCCN2CCC(O)(c3ccc(Cl)cc3)CC2)c2ccccc2COc2ccccc21 (configuration not stated)
Ki [1]: 0.034 µM
IC50 [2]: 7.7 µM

N#CC(CCCN1CCC(O)(c2ccc(Cl)cc2)CC1)(c1ccccc1)C1CCCCC1 (configuration not stated)
Ki [1]: 0.4 µM

N#CC(CCCN1CCC(O)(c2cc(Cl)cc(Cl)c2)CC1)(c1ccccc1)c1ccccc1
Ki [1]: 1.33 µM

CC(C#N)(CCCN1CCC(O)(c2ccc(Cl)cc2)CC1)c1ccccc1 (configuration not stated)
Ki [1]: 0.46 µM

N#CC(CCCN1CCC(O)(c2cccs2)CC1)(c1ccccc1)c1ccccc1
Ki [1]: 1.02 µM

N#CC(CCCN1CCC(O)(c2ccc(Cl)cc2)CC1)c1cccs1 (configuration not stated)
Ki [1]: 0.128 µM
IC50 [2]: 8.4 µM

N#CC(CCCN1CCC(O)(c2ccc(Cl)cc2)CC1)(c1ccccc1)N1CCCCC1 (configuration not stated)
Ki [1]: 0.13 µM
IC50 [2]: 4.8 µM

CN1C(=O)c2ccccc2C(C#N)(CCCN2CCC(O)(c3ccc(Cl)cc3)CC2)c2ccccc21 (configuration not stated)
Ki [1]: 0.032 µM
IC50 [2]: 3.3 µM

N#CC(CCCN1CCC(O)(c2ccc(Cl)cc2)CC1)c1ccccc1F (configuration not stated)
Ki [1]: 0.371 µM

N#CC1(CCCN2CCC(O)(c3ccc(Cl)cc3)CC2)c2ccccc2C[S+]([O-])c2ccccc21 (stereo in doubt; 6p)
Ki [1]: 0.054 µM

N#CC1(CCCN2CCC(O)(c3ccc(Br)cc3)CC2)c2ccccc2Cc2ccccc21
Ki [1]: 0.029 µM

CCCCC1(O)CCN(CCCC(C#N)(c2ccccc2)c2ccccc2)CC1
Ki [1]: 4.01 µM

NCC(CCCN1CCC(O)(c2ccc(Cl)cc2)CC1)(c1ccccc1)c1ccccc1
Ki [1]: 0.244 µM

COC(=O)C1(c2ccccc2)CCN(CCCC2(C#N)c3ccccc3Cc3ccccc32)CC1
inhibition [3]: 62%

N#CC(CCCN1CCC(O)(c2ccc(N)cc2)CC1)(c1ccccc1)c1ccccc1
inhibition [3]: 33%

N#CC1(CCCN2CCC(O)(Cc3ccccc3)CC2)c2ccccc2CSc2ccccc21 (configuration not stated)
Ki [1]: 0.405 µM

COc1ccc(C(C#N)CCCN2CCC(O)(c3ccc(Cl)cc3)CC2)cc1Br (configuration not stated)
Ki [1]: 0.074 µM
IC50 [2]: 1.9 µM

N#CC(CCCN1CCC(O)(c2ccc(Cl)cc2)CC1)c1ccc(OCc2ccccc2)cc1 (configuration not stated)
Ki [1]: 3.43 µM

N#Cc1ccccc1C(C#N)CCCN1CCC(O)(c2ccc(Cl)cc2)CC1 (configuration not stated)
Ki [1]: 0.098 µM
IC50 [2]: 5.8 µM

CCC(C#N)(CCCN1CCC(O)(c2ccc(Cl)cc2)CC1)c1ccccc1 (configuration not stated)
Ki [1]: 0.093 µM

COc1cc(C(C#N)CCCN2CCC(O)(c3ccc(Cl)cc3)CC2)cc(OC)c1OC (configuration not stated)
Ki [1]: 0.497 µM

N#CC1(CCCN2CCC(O)(c3ccc(Cl)cc3)CC2)c2ccccc2C=Cc2ccccc21
Ki [1]: 0.056 µM
IC50 [2]: 5.3 µM

N#CC1(CCCN2CCC(C(=O)O)(c3ccccc3)CC2)c2ccccc2Cc2ccccc21
inhibition [3]: 15%

N#CC(CCCN1CCC(O)(c2ccc(Cl)cc2)CC1)c1cccnc1 (configuration not stated)
Ki [1]: 1 µM

N#CC(CCCN1CCC(O)(c2ccc(Cl)cc2)CC1)c1cccc(OCc2ccccc2)c1 (configuration not stated)
inhibition [3]: 0%

CCOC(=O)C(C#N)(CCCN1CCC(O)(c2ccc(Cl)cc2)CC1)c1ccccc1 (configuration not stated)
Ki [1]: 0.033 µM
IC50 [2]: 7 µM

N#CC(CCCN1CCCC(O)(c2ccc(F)cc2)C1)(c1ccccc1)c1ccccc1 (configuration not stated)
inhibition [3]: 0%

N#CC(CCCN1CCC(O)(c2ccc(Cl)cc2)CC1)c1ccccc1OCc1ccccc1 (configuration not stated)
inhibition [3]: 46%

N#CC(CCCN1CCC(O)(c2ccc(Cl)cc2)CC1)c1cccc(Oc2ccccc2)c1 (configuration not stated)
Ki [1]: 0.908 µM

N#CCC(C#N)(CCCN1CCC(O)(c2ccc(Cl)cc2)CC1)c1ccccc1 (configuration not stated)
Ki [1]: 0.125 µM
IC50 [2]: 3.2 µM

N#CC(CCCN1CCC(O)(c2cccnc2)CC1)(c1ccccc1)c1ccccc1
Ki [1]: 0.206 µM

N#CC(CCCN1CCC(O)(c2ccc(C(F)(F)F)cc2)CC1)(c1ccccc1)c1ccccc1
Ki [1]: 0.153 µM

COc1ccc(C2(O)CCN(CCCC(C#N)(c3ccccc3)c3ccccc3)CC2)cc1
Ki [1]: 0.347 µM

COc1ccc(C(C#N)CCCN2CCC(O)(c3ccc(Cl)cc3)CC2)cc1 (configuration not stated)
Ki [1]: 0.359 µM

N#CC(CCCN1CCC(O)(c2ccc(Cl)cc2)CC1)c1ccc2ccccc2c1 (configuration not stated)
Ki [1]: 0.206 µM
IC50 [2]: 7.1 µM

N#CC(CCCN1CCC(O)(c2ccc(Cl)cc2)CC1)c1c(F)c(F)c(F)c(F)c1F (configuration not stated)
Ki [1]: 0.33 µM

N#CC1(CCCN2CCC(O)(c3ccc(Cl)c(C(F)(F)F)c3)CC2)c2ccccc2CSc2ccccc21 (configuration not stated)
Ki [1]: 0.224 µM

N#CC(CCN1CCC(O)(c2ccc(Cl)cc2)CC1)(c1ccccc1)c1ccccc1
Ki [1]: 4.06 µM
IC50 [2]: 0.4 µM

C[N+]1(CCCC(C#N)(c2ccccc2)c2ccccc2)CCC(O)(c2ccc(Cl)cc2)CC1 (configuration not stated)
Ki [1]: 0.008 µM

N#Cc1ccc(C2(O)CCN(CCCC(C#N)(c3ccccc3)c3ccccc3)CC2)cc1
Ki [1]: 0.092 µM
IC50 [2]: 10.9 µM

N#CC1(CCCN2CCC(O)(c3ccc(F)cc3)CC2)c2ccccc2CSc2ccccc21 (configuration not stated)
Ki [1]: 0.044 µM
IC50 [2]: 3 µM

N#CC1(CCCN2CCC(O)(c3ccccc3)CC2)c2ccccc2CSc2ccccc21 (configuration not stated)
Ki [1]: 0.203 µM

N#CC1(CCCN2CCC(O)(c3ccc(Cl)cc3)CC2)c2ccccc2Oc2ccccc21
Ki [1]: 0.234 µM

N#CC(CCCN1CCC(O)(c2ccc3ccccc3c2)CC1)(c1ccccc1)c1ccccc1
Ki [1]: 0.715 µM
